# Most compounds without a hit are left out; they make up all but 2.3% or so of the library.
# TRPC6 act = mouse TRPC6 channel activation | hit rate 0.13% among 310,000 | HEK293-TRPC6 membrane potential dye fluorescence; active compounds read high | B-score at 10 µM | Q61143 | AID 2550;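 active means B-score of the integrated fluorescence ratio above library mean plus 3 SD, and starting fluorescence ratio within library mean plus 5 SD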;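 further: higher score means more depolarization so channel activation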
# Target sequence (Q61143 whole entry, looked up): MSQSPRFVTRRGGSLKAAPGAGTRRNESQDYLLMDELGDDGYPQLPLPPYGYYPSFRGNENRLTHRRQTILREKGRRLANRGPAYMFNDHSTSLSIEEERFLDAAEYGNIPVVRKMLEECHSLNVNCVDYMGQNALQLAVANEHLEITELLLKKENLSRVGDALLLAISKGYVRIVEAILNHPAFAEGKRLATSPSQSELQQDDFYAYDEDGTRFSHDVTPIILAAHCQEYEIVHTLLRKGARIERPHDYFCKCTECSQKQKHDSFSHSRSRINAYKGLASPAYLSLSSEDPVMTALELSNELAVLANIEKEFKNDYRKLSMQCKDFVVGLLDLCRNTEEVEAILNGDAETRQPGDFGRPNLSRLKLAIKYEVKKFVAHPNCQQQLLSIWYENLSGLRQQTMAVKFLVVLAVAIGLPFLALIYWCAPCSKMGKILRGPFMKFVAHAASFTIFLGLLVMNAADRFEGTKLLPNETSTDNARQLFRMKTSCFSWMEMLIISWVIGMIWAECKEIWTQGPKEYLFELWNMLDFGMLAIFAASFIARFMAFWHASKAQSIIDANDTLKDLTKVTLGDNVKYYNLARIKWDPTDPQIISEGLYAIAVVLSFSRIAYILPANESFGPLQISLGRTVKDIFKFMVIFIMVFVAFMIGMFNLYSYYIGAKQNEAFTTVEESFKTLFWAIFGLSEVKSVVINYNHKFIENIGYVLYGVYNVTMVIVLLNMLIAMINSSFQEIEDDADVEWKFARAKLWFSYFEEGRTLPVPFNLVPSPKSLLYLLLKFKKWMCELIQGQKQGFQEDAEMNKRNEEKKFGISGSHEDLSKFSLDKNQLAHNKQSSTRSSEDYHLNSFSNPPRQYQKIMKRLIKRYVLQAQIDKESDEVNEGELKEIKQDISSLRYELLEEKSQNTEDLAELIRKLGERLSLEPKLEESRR
# TRPC6 inh = mouse TRPC6 channel inhibition. Q61143. HEK293-TRPC6, membrane potential dye, ACh-evoked depolarization; active compounds read low. B-score at 10 µM. hit rate 1.1% among 310,000;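 active means B-score under library mean minus 3 SD, initial fluorescence not abnormally high, positive integrated signal ratio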;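 further: B-score derived from integrated fluorescence ratio over the kinetic read; more negative B-score means stronger inhibition of depolarization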
# TRPC4 potent = TRPC4 (mouse) allosteric potentiation. Q9QUQ5. hit rate 0.42% among 310,000. B-score at 10 µM. HEK293 TRPC4beta/mu-opioid, DAMGO EC20, Fluo-4 Ca2+ flux; active compounds read high;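 active means B-score of calcium response area above 5 SD of library B-scores, with initial fluorescence ratio within 5 SD of library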
# TRPC4 agonist = opens the mouse TRPC4 cation channel; Q9QUQ5; HEK293 TRPC4beta/mu-opioid, Fluo4 calcium fluorescence; active compounds read high; hit rate 0.49% among 310,000; B-score at 10 µM;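 active means B-score above 5 SD of library B-scores, and initial fluorescence ratio not above library mean plus 5 SD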;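 further: positive B-score marks a calcium rise read as TRPC4 activation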
#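 Assay system – TRPC4beta and mu-opioid receptor HEK293 stable cells · Measured by – Fluo4 fluorescence, kinetic · Schedule – dye loading 45 min room temperature, 110 s kinetic read · Read-out – B-scored integrated calcium fluorescence ratio · Controls – buffer and maximal DAMGO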
# TRPC4 inh = blocks the mouse TRPC4 cation channel | Q9QUQ5 | HEK293 TRPC4beta/mu-opioid, DAMGO-evoked Fluo4 calcium flux; active compounds read low | B-score at 10 µM | hit rate 0.39% among 300,000;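 active means B-score over 3 SD under the library average, no early fluorescence shift, positive overall ratio signal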
#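 System: stable TRPC4beta/mu-opioid receptor HEK293 cells; Dosing: single-point compound dosing; Measured by: Fluo4 Ca2+ flux fluorescence; Read-out basis: per-well B score of integrated baseline-normalized Fluo4 ratio.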
# TRPC4 spec 2 = second check of whether TRPC6 inhibitors also affect mouse TRPC4 | inhibition, % at 10 µM | hit rate 42% among 920 | shares compounds with TRPC6 inh | HEK293 TRPC4/MOR, membrane potential dye fluorescence; channel activated by saturating DAMGO dose;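 active means compounds whose fluorescence signal differed from control wells by over 3 SD, either direction, in both duplicate plates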
# TRPC4 spec = tests whether TRPC6 inhibitors also affect mouse TRPC4. HEK293 TRPC4/mu-opioid, membrane potential fluorescence. activity change, negative = inhibition, % at 10 µM. shares compounds with TRPC6 inh. hit rate 61% among 920;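 active means rise or fall in signal beyond 3 SD of buffer-only wells in both replicate plates, either sign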;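 further: integrated kinetic ratio of fluorescence range over baseline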
# HEK293 MPD ctr 2-1 = second check of TRPC6 inhibitor effects in parental HEK293 cells; shares compounds with TRPC6 inh; parental HEK293 membrane potential dye fluorescence; maximal acetylcholine challenge after compound addition; signal change vs control, % at 10 µM; hit rate 31% among 920;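 active means membrane potential signal moving either way by over 3 SD of the maximum-effect control, in both duplicate plates, meaning non-specific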
# HEK293 MPD ctr-1 = counter-screen for TRPC6 inhibitors: effect in parental HEK293 cells | shares compounds with TRPC6 inh | parental HEK293 membrane potential dye fluorescence | membrane potential signal change, % at 10 µM | hit rate 60% among 920 | AID 2780;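 active means membrane potential signal shifting up or down by more than 3 SD of buffer-only wells, on both duplicate plates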
# HEK293 MPD ctr-2 = parental HEK293 nonspecific activity of TRPC6 modulators; shares compounds with TRPC6 inh; membrane potential dye fluorescence; membrane potential signal change, % at 10 µM; hit rate 51% among 2,400; AID 488924;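 active means membrane potential signal moves up or down beyond 5 SD from buffer-only wells, on both duplicate plates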
# HEK293 MPD ctr 2-2 = second counter-screen for TRPC6 modulators: effect in parental HEK293 cells | shares compounds with TRPC6 inh | membrane potential dye fluorescence; after compound, maximal acetylcholine stimulation | inhibition, % at 10 µM | hit rate 14% among 2,400 | AID 488926;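 active means membrane potential signal drops by more than 5 SD from the mean control signal, in both duplicate plates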
# TRPC4/MOR mod = tests whether TRPC6 modulators also affect mouse TRPC4; shares compounds with TRPC6 inh; HEK293 TRPC4/mu-opioid, membrane potential fluorescence; percent change from control (negative = decrease, positive = increase), % at 10 µM; hit rate 69% among 2,400;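 active means membrane potential signal moved up or down beyond 5 SD of buffer control wells, in both duplicate plates, actives on both sides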
# TRPC4 ctr inh 2 = second check of whether TRPC6 modulators also affect mouse TRPC4. shares compounds with TRPC6 inh. HEK293 TRPC4/mu-opioid, membrane potential dye fluorescence; stimulated with maximal-effect DAMGO. inhibition, % at 10 µM. hit rate 55% among 2,400;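 active means drop in membrane potential signal beyond 5 SD of the control wells in both duplicate plates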;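 further: TRPC4 counter screen for TRPC6 hits run under conditions tuned for TRPC6 not TRPC4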
# TRPC6 inh conf = mouse TRPC6 inhibitor confirmation. shares compounds with TRPC6 inh. HEK293-TRPC6, membrane potential dye, ACh-evoked depolarization. inhibition, % at 10 µM. hit rate 43% among 3,300;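 active means fluorescence ratio falls more than 5 SD below the full-stimulation control mean, in both duplicate runs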;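 further: integrated fluorescence ratio of peak minus minimum over baseline after agonist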
# TRPC6 act conf = confirmation of mouse TRPC6 activators; shares compounds with TRPC6 inh; HEK293-TRPC6 membrane potential dye fluorescence, FDSS; activation, % at 10 µM; hit rate 11% among 2,800;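 active means ratio signal rise beyond 5 SD above unstimulated control wells' mean, seen in both duplicate runs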
# Numbers stand for hits; n = inactive; x = no result given.
SMILES,TRPC6 act,TRPC6 inh,TRPC4 potent,TRPC4 agonist,TRPC4 inh,HEK293 MPD ctr-2,HEK293 MPD ctr 2-2,TRPC4/MOR mod,TRPC4 ctr inh 2,TRPC6 inh conf,TRPC6 act conf,others
CCOC(=O)c1c(NC(=O)COC(=O)CCOc2ccc(OCC)cc2)sc(C(=O)N(C)C)c1C,13,n,61,n,n,279%,n,165%,72%,n,124%,
Cc1cc2oc(=O)cc(CN3CCN(C/C=C/c4ccccc4)CC3)c2cc1O,n,n,n,n,n,x,x,x,x,x,x,
O=C1CSC(c2c(F)cccc2Cl)N1c1cccc(F)c1 (stereo not drawn),n,-5.1,n,n,n,n,n,12%,n,n,n,
C=CCN1C(=O)C(=O)N(Cc2nc3ccccc3s2)C1=O,n,n,n,n,n,x,x,x,x,x,x,
CN(C(=O)/C=C/c1ccccc1)C1CCCCC1,n,n,n,n,n,x,x,x,x,x,x,
CCOC(=O)N1CCC(N2Cc3cccc(C(=O)NCc4ccc(OC)cc4)c3C2=O)CC1,n,-7.7,n,n,n,x,x,x,x,n,n,TRPC4 spec 2=n;TRPC4 spec=n;HEK293 MPD ctr 2-1=n;HEK293 MPD ctr-1=n
COC(=O)CSc1nc2sc3c(c2c(=O)n1C1CCCCC1)CCN(C)C3,n,-9.4,n,n,n,x,x,x,x,n,n,TRPC4 spec 2=78%;TRPC4 spec=n;HEK293 MPD ctr 2-1=n;HEK293 MPD ctr-1=-212%
CC1CCCCN1S(=O)(=O)c1csc(C(N)=O)c1 (stereo not drawn),n,n,n,n,n,x,x,x,x,x,x,
Cc1ccc(S(=O)(=O)Nc2nc(C)c(C)s2)cc1,n,n,n,n,n,x,x,x,x,x,x,
COc1cccc2sc3ccc(NCCC4CCCN4C)cc3c(=O)c12 (stereo not drawn),n,-6.8,n,n,n,x,x,x,x,n,x,TRPC4 spec 2=65%;TRPC4 spec=21%;HEK293 MPD ctr 2-1=n;HEK293 MPD ctr-1=17%
Nc1ccc2nc(SCc3ccccc3F)sc2c1,n,n,n,n,n,x,x,x,x,x,x,
Cc1ncsc1C(=O)O,n,n,n,n,n,x,x,x,x,x,x,
COC(=O)c1ccc(N2CCN(C)CC2)c(NC(=O)c2ccc(Br)o2)c1,n,-6.7,n,142,n,-268%,82%,-38%,94%,74%,n,
Cc1ccc(C2C(C#N)=C(N)Oc3cc(N)ccc32)cc1 (stereo not drawn),13.4,n,n,n,n,n,n,n,n,n,n,
CC[n+]1c(/C=C/Nc2ccccc2)oc2ccc(OC)cc21,n,-5.5,n,n,-7,-74%,n,-24%,n,46%,n,
CC(C)CN=c1cc(-c2ccccc2)oc2ccc(Cl)cc12,n,-7.4,n,n,n,x,x,x,x,n,n,TRPC4 spec 2=76%;TRPC4 spec=-14%;HEK293 MPD ctr 2-1=n;HEK293 MPD ctr-1=-268%
O=C1/C(=C/c2cccnc2)SC(=S)N1Nc1ccccc1,n,n,n,n,n,x,x,x,x,x,x,
CCCN(CC(=O)Nc1ccccc1C)C(=O)c1ccc(=O)n(Cc2ccccc2)n1,n,-5.1,n,n,n,90%,n,16%,n,n,n,

# Source: PubChem (Johns Hopkins Ion Channel Center)
